Data from ChEMBL document CHEMBL3414473.
Active and inactive are the calls of the source. The rule behind the calls is not given here.

Key:
[1] = target: RAC-alpha serine/threonine-protein kinase (Homo sapiens, UniProt P31749); test: Binding affinity to GST-tagged PH domain of AKT (unknown origin) by surface Plasmon resonance spectroscopy
Outline: (§1)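 SPR: GST-tagged PH domain fusion protein immobilized on CM5 chip by amine coupling to about 17000 RU. Analyte injected at 1–20 µM at 30 µL/min; DMSO in samples and running buffer ≤1% (v/v). Kd obtained from sensorgram fitting.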

PrEC = test: Antiproliferative activity against human PrEC cells assessed as suppression of cell viability after 24 hrs by MTT assay in serum free medium; format: cell-based
PC-3 [2] = test: Antiproliferative activity against human PTEN-negative PC3 cells assessed as suppression of cell viability after 24 hrs by MTT assay in serum free medium; format: functional, cell-based
LNCaP [3] = test: Antiproliferative activity against human LNCAP cells assessed as suppression of cell viability after 24 hrs by MTT assay; format: functional, cell-based
Outline: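 LNCaP cells seeded at 5000/well on poly-L-lysine-coated plates in 10% FBS; 24 h later exposed to agents in serum-free medium for 24 h. Viability expressed as percent of vehicle control; IC50 derived.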

[4] = target: T1, PH domain leucine-rich repeat-containing protein phosphatase 1 (Homo sapiens, UniProt O60346); test: Inhibition of PHLPP1-mediated reduction in phosphorylation of Akt at Ser473 in human LNCAP cells after 24 hrs by Western blot analysis; format: cell-based
Outline: (§2)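 LNCaP or PC-3 cells treated at various concentrations for 24 h in serum-free medium. Lysed in SDS buffer (50 mM Tris pH 8, 10 mM EDTA, 1% SDS, protease inhibitors); equal protein run on SDS-PAGE and transferred to nitrocellulose. Primary antibodies 1:1000 overnight at 4 °C, HRP secondary 1:2000; detected by ECL.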

LNCaP [5] = test: Induction of Akt localization to human LNCAP cell membrane at 10 uM after 24 hrs by immunofluorescence staining analysis; format: functional, cell-based
Outline: (§3)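 LNCaP cells on poly-L-lysine-coated surfaces, treated in serum-free medium for 24 h. Fixed in 4% formaldehyde, permeabilized with 0.1% Triton X-100, blocked in 1% FBS, primary antibody (1:300) overnight, then Alexa Fluor secondary 2 h; DAPI nuclei; confocal imaging with cross-sectional fluorescence intensity analysis.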

[6] = target: T1, PH domain leucine-rich repeat-containing protein phosphatase 1; test: Inhibition of PHLPP1-mediated reduction in phosphorylation of Akt at Ser473 in human PC3 cells after 24 hrs by Western blot analysis; format: cell-based; conditions: PC-3; outline: as §2
LNCaP [7] = test: Induction of PHLPP1 localization to human LNCAP cell membrane at 10 uM after 24 hrs by immunofluorescence staining analysis; format: functional, cell-based; outline: as §3
[8] = target: T1, PH domain leucine-rich repeat-containing protein phosphatase 1; test: Inhibition of PHLPP1-mediated reduction in phosphorylation of Akt at Thr308 in human PC3 cells after 24 hrs by Western blot analysis; format: cell-based; conditions: PC-3; outline: as §2
[9] = target: T1, PH domain leucine-rich repeat-containing protein phosphatase 1; test: Inhibition of PHLPP1-mediated reduction in phosphorylation of Akt at Thr308 in human LNCAP cells after 24 hrs by Western blot analysis; format: cell-based; outline: as §2
PC-3 [10] = test: In vivo antitumor efficacy in human PC3 cells xenografted athymic nude mouse assessed as decrease in phosphorylation of Akt at Thr308 in tumor at 100 mg/kg, po for 21 days relative to vehicle treated control; format: functional, organism-based; parameters: dose 100 mg/kg
Outline: (§4)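 Athymic nude mice given PC-3 cells sc (1 × 10⁶ per mouse); at about 50 mm³, randomized (n = 7) and dosed once daily for 21 days either ip at 50 mg/kg (vehicle saline/PEG400/DMSO/Tween 80, 65:20:10:5) or by oral gavage at 100 mg/kg (vehicle 0.5% methylcellulose/0.1% Tween 80 in water). Tumor volume measured weekly by calipers (width² × length × 0.52); phospho-proteins checked by Western blotting of tumor lysates.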

PC-3 [11] = test: In vivo antitumor efficacy in human PC3 cells xenografted athymic nude mouse assessed as inhibition of tumor growth at 50 mg/kg, ip for 21 days relative to vehicle treated control; format: functional, organism-based; parameters: dose 50 mg/kg; outline: as §4
[12] = target: T1, PH domain leucine-rich repeat-containing protein phosphatase 1; test: Inhibition of PHLPP1-mediated reduction in phosphorylation of IKK in human PC3 cells after 24 hrs by Western blot analysis; format: cell-based; conditions: PC-3; outline: as §2
PC-3 [13] = test: In vivo antitumor efficacy in human PC3 cells xenografted athymic nude mouse assessed as decrease in phosphorylation of Akt at Ser473 in tumor at 100 mg/kg, po for 21 days relative to vehicle treated control; format: functional, organism-based; parameters: dose 100 mg/kg; outline: as §4
[14] = target: T1, PH domain leucine-rich repeat-containing protein phosphatase 1; test: Inhibition of PHLPP1-mediated reduction in phosphorylation of IKK in human LNCAP cells after 24 hrs by Western blot analysis; format: cell-based; outline: as §2
[15] = target: T1, PH domain leucine-rich repeat-containing protein phosphatase 1; test: Inhibition of PHLPP1-mediated reduction in phosphorylation of MDM2 in human PC3 cells after 24 hrs by Western blot analysis; format: cell-based; conditions: PC-3; outline: as §2
PC-3 [16] = test: In vivo antitumor efficacy in human PC3 cells xenografted athymic nude mouse assessed as decrease in phosphorylation of MDM2 in tumor at 100 mg/kg, po for 21 days relative to vehicle treated control; format: functional, organism-based; parameters: dose 100 mg/kg; outline: as §4
PC-3 [17] = test: In vivo antitumor efficacy in human PC3 cells xenografted athymic nude mouse assessed as decrease in phosphorylation of IKK in tumor at 100 mg/kg, po for 21 days relative to vehicle treated control; format: functional, organism-based; parameters: dose 100 mg/kg; outline: as §4
PC-3 [18] = test: In vivo antitumor efficacy in human PC3 cells xenografted athymic nude mouse assessed as inhibition of tumor growth at 100 mg/kg, po for 21 days relative to vehicle treated control; format: functional, organism-based; parameters: dose 100 mg/kg; outline: as §4
[19] = target: T1, PH domain leucine-rich repeat-containing protein phosphatase 1; test: Inhibition of PHLPP1-mediated reduction in phosphorylation of MDM2 in human LNCAP cells after 24 hrs by Western blot analysis; format: cell-based; outline: as §2
LNCaP [20] = test: Induction of Akt-PHLPP1 complex to human LNCAP cell membrane after 24 hrs by immunofluorescence staining analysis; format: functional, cell-based
LNCaP [21] = test: Induction of Akt localization to human LNCAP cell membrane at 5 uM after 24 hrs by immunofluorescence staining analysis; format: functional, cell-based; outline: as §3
Scaffold protein ILK = target: T2, Scaffold protein ILK (Homo sapiens, UniProt Q13418); test: Binding affinity to GST-tagged PH domain of ILK (unknown origin) by surface Plasmon resonance spectroscopy; outline: as §1
T2 sequence (Q13418 whole entry): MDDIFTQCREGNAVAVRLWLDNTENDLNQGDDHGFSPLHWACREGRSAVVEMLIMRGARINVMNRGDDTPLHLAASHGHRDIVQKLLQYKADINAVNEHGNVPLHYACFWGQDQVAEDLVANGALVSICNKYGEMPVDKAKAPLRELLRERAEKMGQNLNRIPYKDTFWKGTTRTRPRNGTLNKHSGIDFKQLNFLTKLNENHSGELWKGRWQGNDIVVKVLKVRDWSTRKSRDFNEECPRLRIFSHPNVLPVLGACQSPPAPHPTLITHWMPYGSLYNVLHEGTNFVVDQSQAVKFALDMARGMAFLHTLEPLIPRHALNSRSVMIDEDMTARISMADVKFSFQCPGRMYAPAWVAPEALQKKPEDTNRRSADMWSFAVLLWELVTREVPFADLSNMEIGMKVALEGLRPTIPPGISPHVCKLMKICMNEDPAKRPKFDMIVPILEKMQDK

[22] = target: T1, PH domain leucine-rich repeat-containing protein phosphatase 1; test: Binding affinity to GST-tagged PH domain of PHLPP1 (unknown origin) by surface Plasmon resonance spectroscopy; outline: as §1
[23] = target: T3, 3-phosphoinositide-dependent protein kinase 1 (Homo sapiens, UniProt O15530); test: Binding affinity to GST-tagged PH domain of PDK1 (unknown origin) by surface Plasmon resonance spectroscopy; outline: as §1
T3 sequence (O15530 whole entry): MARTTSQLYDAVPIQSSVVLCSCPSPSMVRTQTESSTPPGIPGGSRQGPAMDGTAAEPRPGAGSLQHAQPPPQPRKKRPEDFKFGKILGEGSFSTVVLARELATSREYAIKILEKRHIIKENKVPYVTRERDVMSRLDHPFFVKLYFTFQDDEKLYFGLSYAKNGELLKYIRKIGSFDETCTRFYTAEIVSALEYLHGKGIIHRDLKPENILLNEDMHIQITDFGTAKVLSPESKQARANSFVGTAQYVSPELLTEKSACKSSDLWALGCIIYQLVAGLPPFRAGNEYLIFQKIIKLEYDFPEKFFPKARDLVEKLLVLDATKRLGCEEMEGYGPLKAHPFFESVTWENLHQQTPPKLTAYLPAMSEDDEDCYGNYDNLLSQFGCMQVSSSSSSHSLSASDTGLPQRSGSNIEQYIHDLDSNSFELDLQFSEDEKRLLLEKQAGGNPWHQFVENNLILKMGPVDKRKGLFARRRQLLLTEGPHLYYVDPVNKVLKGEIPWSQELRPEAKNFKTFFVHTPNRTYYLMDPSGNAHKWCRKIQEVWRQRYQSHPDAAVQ

LNCaP [24] = test: Induction of PHLPP1 localization to human LNCAP cell membrane at 5 uM after 24 hrs by immunofluorescence staining analysis; format: functional, cell-based; outline: as §3

RAC-alpha serine/threonine-protein kinase, sequence (P31749 whole entry, the tested form may be a part): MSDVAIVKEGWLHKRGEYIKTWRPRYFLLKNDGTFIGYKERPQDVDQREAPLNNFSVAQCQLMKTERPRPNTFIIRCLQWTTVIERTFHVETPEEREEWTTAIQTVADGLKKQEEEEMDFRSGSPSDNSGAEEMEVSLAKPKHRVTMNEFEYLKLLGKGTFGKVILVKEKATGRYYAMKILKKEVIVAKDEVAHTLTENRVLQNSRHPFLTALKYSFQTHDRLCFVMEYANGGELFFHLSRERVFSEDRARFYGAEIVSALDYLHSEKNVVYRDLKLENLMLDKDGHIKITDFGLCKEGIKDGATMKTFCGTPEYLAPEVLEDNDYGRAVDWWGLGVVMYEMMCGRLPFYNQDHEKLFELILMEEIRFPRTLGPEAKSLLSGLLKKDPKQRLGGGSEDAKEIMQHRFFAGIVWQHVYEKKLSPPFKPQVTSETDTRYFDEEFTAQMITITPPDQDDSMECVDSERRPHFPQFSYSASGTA
T1 sequence (O60346 whole entry, the tested form may be a part): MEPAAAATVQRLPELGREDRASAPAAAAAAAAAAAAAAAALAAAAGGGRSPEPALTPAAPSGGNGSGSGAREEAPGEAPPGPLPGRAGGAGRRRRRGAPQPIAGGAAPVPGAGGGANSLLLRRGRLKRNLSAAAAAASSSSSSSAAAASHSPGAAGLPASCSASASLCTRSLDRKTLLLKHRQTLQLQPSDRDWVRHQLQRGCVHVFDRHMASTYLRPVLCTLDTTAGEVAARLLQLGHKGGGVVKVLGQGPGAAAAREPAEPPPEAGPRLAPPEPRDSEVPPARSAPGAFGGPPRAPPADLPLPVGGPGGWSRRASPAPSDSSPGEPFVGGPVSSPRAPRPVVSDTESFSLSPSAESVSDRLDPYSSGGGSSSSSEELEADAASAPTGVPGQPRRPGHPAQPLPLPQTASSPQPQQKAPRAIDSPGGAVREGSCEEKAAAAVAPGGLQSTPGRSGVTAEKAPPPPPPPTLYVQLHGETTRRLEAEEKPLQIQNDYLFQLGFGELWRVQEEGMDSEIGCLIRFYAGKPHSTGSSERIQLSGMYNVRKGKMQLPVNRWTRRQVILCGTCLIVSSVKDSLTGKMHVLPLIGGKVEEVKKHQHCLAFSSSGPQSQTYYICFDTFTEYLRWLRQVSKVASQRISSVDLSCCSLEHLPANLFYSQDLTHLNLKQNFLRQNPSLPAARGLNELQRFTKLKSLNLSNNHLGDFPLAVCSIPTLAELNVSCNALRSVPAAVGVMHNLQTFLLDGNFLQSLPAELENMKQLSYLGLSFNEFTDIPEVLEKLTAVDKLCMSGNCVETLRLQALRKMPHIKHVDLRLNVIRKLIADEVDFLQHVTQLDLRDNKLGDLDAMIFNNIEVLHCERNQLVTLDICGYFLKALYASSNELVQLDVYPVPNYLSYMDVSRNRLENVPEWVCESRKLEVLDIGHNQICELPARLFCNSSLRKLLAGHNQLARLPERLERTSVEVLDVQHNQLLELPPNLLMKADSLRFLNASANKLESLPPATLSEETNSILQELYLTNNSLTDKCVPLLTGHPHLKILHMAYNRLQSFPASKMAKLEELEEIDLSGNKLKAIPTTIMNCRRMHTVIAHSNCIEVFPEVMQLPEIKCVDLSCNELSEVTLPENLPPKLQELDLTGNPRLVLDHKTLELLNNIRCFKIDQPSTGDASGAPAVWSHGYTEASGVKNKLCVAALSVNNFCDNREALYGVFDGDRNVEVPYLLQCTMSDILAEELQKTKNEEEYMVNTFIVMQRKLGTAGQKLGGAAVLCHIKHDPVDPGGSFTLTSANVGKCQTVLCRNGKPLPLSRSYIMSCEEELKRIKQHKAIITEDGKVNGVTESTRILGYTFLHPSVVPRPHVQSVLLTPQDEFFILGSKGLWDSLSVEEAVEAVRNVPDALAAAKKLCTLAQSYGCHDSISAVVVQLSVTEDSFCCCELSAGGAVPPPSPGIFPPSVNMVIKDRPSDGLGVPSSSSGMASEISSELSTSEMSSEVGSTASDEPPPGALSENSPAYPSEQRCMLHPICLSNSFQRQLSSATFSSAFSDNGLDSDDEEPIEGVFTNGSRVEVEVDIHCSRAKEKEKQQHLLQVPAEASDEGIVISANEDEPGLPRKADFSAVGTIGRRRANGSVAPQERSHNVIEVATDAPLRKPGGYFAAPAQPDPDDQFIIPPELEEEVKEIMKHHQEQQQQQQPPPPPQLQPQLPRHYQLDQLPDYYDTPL

COc1cc2c(c(C)c1C)OC(C)(CCCC(C)C)CC2 (centres undefined)
Kd [1]: 8.5 µM
Activity (PrEC): Non-toxic
Activity (PC-3 [2]): inactive
IC50 (LNCaP [3]): > 30 µM

Cc1c(O)cc2c(c1C)OC(C)(CCCC(C)C)CC2 (racemic)
Kd [1]: 0.52 µM

Cc1cc(O)cc2c1OC(C)(CCCC(C)C)CC2=O (centres undefined)
Kd [1]: 0.32 µM
IC50 (LNCaP [3]): 18 µM

Cc1cc(O)cc2c1NC(C)(CCCC(C)C)CC2 (centres undefined)
Kd [1]: 0.03 µM
IC50 (LNCaP [3]): 10 µM

CC(C)CCCC1(C)CCc2c(O)cccc2O1 (centres undefined)
Kd [1]: 0.34 µM
IC50 (LNCaP [3]): 11 µM

CC(C)CCCC1(C)CCc2cc(O)cc(F)c2O1 (centres undefined)
Kd [1]: 0.34 µM
IC50 (LNCaP [3]): 9 µM

Cc1c(O)cc2c(c1C)O[C@](C)(CCC[C@H](C)CCC[C@H](C)CCCC(C)C)CC2 [GAMMA-TOCOPHEROL]
IC50 (LNCaP [3]): > 100 µM

CC(C)CCCC1(C)CCc2ccc(O)c(O)c2O1 (centres undefined)
Kd [1]: 0.98 µM
IC50 (LNCaP [3]): 23 µM

COc1cc(O)cc2c1OC(C)(CCCC(C)C)CC2 (centres undefined)
Kd [1]: 1.88 µM
IC50 (LNCaP [3]): 26 µM

CC(C)CCCC1(C)CC(=O)c2cc(O)ccc2O1 (centres undefined)
Kd [1]: 0.28 µM
IC50 (LNCaP [3]): > 30 µM

CC(C)CCCC1(C)CCc2cc(N)ccc2O1 (centres undefined)
Kd [1]: 0.21 µM
IC50 (LNCaP [3]): > 30 µM

CC(C)CCCC1(C)CCc2cc(O)cc(C(F)(F)F)c2O1 (centres undefined)
Kd [1]: 0.45 µM
IC50 (LNCaP [3]): 8 µM

CC(C)CCCC1(C)CCc2cc(O)cc(Br)c2O1 (centres undefined)
Kd [1]: 0.39 µM
IC50 (LNCaP [3]): 8 µM

Cc1cc(O)cc2c1OC(C)(CCCC(C)C)CC2 (centres undefined)
Kd [1]: 0.41 µM
IC50 (LNCaP [3]): 7.5 µM

CC(C)CCCC1(C)CCc2cc(S(N)(=O)=O)cc(F)c2O1 (centres undefined)
Kd [1]: 0.35 µM
inhibition [4]: inactive
Activity (LNCaP [5]): inactive
inhibition [6]: inactive
IC50 (LNCaP [3]): 20 µM
Activity (LNCaP [7]): inactive

CC(C)CCCC1(C)CCc2cc(O)ccc2O1 (centres undefined)
Kd [1]: 0.35 µM
IC50 (LNCaP [3]): 10 µM

Cc1c(O)cc2c(c1C)O[C@](C)(CCCC(C)C)CC2
inhibition [8]: inactive
inhibition [9]: inactive
inhibition [4]: Dose-dependent effect
inhibition (PC-3 [10]): inactive
Activity (PC-3 [11]): Active
inhibition [12]: Dose-dependent effect
Activity (LNCaP [5]): Active
inhibition [6]: Dose-dependent effect
Activity (PC-3 [13]): inactive
inhibition [14]: Dose-dependent effect
Activity (PrEC): Non-toxic
inhibition [15]: Dose-dependent effect
Activity (PC-3 [16]): inactive
Activity (PC-3 [17]): inactive
Activity (PC-3 [18]): inactive
inhibition [19]: Dose-dependent effect
Activity (LNCaP [20]): Dose-dependent effect
Activity (LNCaP [7]): Active

CC(C)CCCC1(C)CCc2cc(O)cc(O)c2O1 (centres undefined)
Kd [1]: 1.18 µM
IC50 (LNCaP [3]): 27 µM

Cc1c(O)cc2c(c1C)OC(C)(CCCC(C)C)CC2=O (centres undefined)
Kd [1]: 0.41 µM

CC(C)CCCC1(C)CCc2cc(S(N)(=O)=O)cc(Br)c2O1 (centres undefined)
inhibition [8]: inactive
Activity (LNCaP [21]): Active
inhibition [9]: inactive
Kd [1]: 0.22 µM
inhibition [4]: Dose-dependent effect
Kd (Scaffold protein ILK): 13.1 µM
inhibition [12]: Dose-dependent effect
inhibition [6]: Dose-dependent effect
inhibition [14]: Dose-dependent effect
Activity (PrEC): Non-toxic
inhibition [15]: Dose-dependent effect
Kd [22]: 0.69 µM
Kd [23]: 11.1 µM
Activity (LNCaP [24]): Active
Activity (PC-3 [2]): Active
inhibition [19]: Dose-dependent effect
IC50 (LNCaP [3]): 4.5 µM
